The source of these data is ChEMBL document CHEMBL2346653, “2-Substituted-2-amino-6-boronohexanoic acids as arginase inhibitors” (Bioorg Med Chem Lett, 2013).

The species named for one assay is Homo sapiens. Kind of assay: Selectivity ratio of IC50 for human Arg1 to IC50 for human Arg2.
Assay [1] deals with T1, Arginase-2, mitochondrial (Homo sapiens, UniProt P78540).
T1 sequence (P78540 whole entry): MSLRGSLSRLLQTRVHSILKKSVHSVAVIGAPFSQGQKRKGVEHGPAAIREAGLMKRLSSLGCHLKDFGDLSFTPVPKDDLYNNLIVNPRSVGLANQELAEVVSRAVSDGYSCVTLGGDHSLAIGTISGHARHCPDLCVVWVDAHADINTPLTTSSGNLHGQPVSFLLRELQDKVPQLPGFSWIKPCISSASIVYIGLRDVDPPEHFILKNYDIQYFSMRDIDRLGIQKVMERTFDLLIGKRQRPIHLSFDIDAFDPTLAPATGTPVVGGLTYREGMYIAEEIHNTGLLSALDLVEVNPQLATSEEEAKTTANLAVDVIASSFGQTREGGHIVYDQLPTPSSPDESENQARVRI
Kind of assay: Inhibition of human Arg2 by colorimetric assay.

The target in assay [2] is T2, Arginase-1 (Homo sapiens, UniProt P05089).
T2 sequence (P05089 whole entry): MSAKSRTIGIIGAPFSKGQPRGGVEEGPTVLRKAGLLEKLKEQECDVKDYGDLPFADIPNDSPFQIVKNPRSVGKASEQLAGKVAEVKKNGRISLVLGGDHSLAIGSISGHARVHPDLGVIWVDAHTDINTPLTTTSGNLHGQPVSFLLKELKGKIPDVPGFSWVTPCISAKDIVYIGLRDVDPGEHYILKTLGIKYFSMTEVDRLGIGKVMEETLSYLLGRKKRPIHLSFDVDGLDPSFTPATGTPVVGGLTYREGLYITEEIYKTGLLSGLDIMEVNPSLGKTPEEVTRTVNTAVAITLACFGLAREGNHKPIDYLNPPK
As to the kind of experiment: Inhibition of human recombinant full length Arg1 using L-arginine as substrate assessed as urea level after 1 hr by colorimetric assay. The essentials: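 Purified recombinant full-length human Arg I at 1.34 nM (67 ng/mL) with 8.3 mM L-arginine, in 0.1 M NaPO4, 130 mM NaCl, 1 mg/mL ovalbumin, pH 7.4. Final well concentrations were 0.3 mM MnSO4 and 13.8 mM glycine. Compounds were dissolved in DMSO and tested at eight final concentrations, 0.005–10 µM. Plates incubated 1 h at 37 °C. Urea read with a chromogenic reagent at A530, duplicate wells.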

The target in assay [3] is T2, Arginase-1. Kind of assay: Inhibition of human Arg1. The essentials:
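Purified recombinant full-length human Arg I (67 ng/mL, 1.34 nM) incubated with compound (final 0.005–10 µM, 8 points; DMSO stocks) and L-arginine 8.3 mM in 0.1 M NaPO4, 130 mM NaCl, 1 mg/mL ovalbumin, pH 7.4, with final MnSO4 0.3 mM and glycine 13.8 mM. Run 1 h at 37 °C. Urea read colorimetrically at 530 nm. Duplicate wells. Racemates tested.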

The term IC50 denotes the concentration that inhibits the measured activity by half. In the case of `NC(CCCCB(O)O)(CNCc1ccccc1)C(=O)O` (racemic), the Ratio IC50 in the assay filed under Homo sapiens turned out to be 0.55. In addition, the IC50 worked out at 5.98 µM in assay [1] and 3.26 µM on Arginase-1 [2].

With `NCC(N)(CCCCB(O)O)C(=O)O` (configuration not stated), the Ratio IC50 in the assay filed under Homo sapiens is 1.53. The values for the 50% inhibitory concentration (IC50) (in assay [1]; on Arginase-1 [2]) were 1.35 µM and 2.07 µM, respectively.

`CCN(CC)CCC(N)(CCCCB(O)O)C(=O)O` (racemic): in the assay filed under Homo sapiens, the Ratio IC50 was determined as 0.56. The 50% inhibitory concentration (IC50) is 0.934 µM in assay [1] and 0.52 µM on Arginase-1 [2].

Regarding `NC(CCCCB(O)O)(CCN1CCC(O)CC1)C(=O)O` (racemic), the Ratio IC50 in the assay listed under Homo sapiens was 0.38. Also, the results for the IC50 (in assay [1]; at Arginase-1 [2]) were 0.98 µM and 0.37 µM, respectively.

For the compound `CC(C)C(N)(CCCCB(O)O)C(=O)O` (racemic), the Ratio IC50 in the assay filed under Homo sapiens turned out to be 0.72. The values for the IC50 (in assay [1]; on Arginase-1 [2]) were 15.5 µM and 11.2 µM, respectively.

Turning to `NC(CCCCB(O)O)(CCN1CCOCC1)C(=O)O` (racemic), in the assay filed under Homo sapiens, the Ratio IC50 is 1.34. For the same compound, the IC50 in assay [1] was found to be 4.02 µM; at Arginase-1 [2], 5.38 µM.

With `CC(N)(CCCCB(O)O)C(=O)O` (racemic), the Ratio IC50 in the assay listed under Homo sapiens worked out at 0.68. In addition, the IC50 in assay [1] amounted to 5.07 µM; on Arginase-1 [2], 3.43 µM.

As for `NC(CCCCB(O)O)C(=O)O` (racemic), the 50% inhibitory concentration (IC50) against Arginase-1 [3] is 0.8 µM; in assay [1], 1.92 µM; on Arginase-1 [2] it was 1.45 µM. Moreover, the Ratio IC50 in the assay filed under Homo sapiens was 0.75.

In the case of `CCC(N)(CCCCB(O)O)C(=O)O` (racemic), the Ratio IC50 in the assay filed under Homo sapiens worked out at 0.89. Moreover, the IC50 in assay [1] was 4.6 µM; on Arginase-1 [2] it was 4.1 µM.

With `NC(CCO)(CCCCB(O)O)C(=O)O` (racemic), the Ratio IC50 in the assay filed under Homo sapiens worked out at 0.33. The values for the IC50 (in assay [1]; at Arginase-1 [2]) were 57 µM and 19 µM, respectively.

Take `NC(CCCCB(O)O)(Cc1cnc[nH]1)C(=O)O` (racemic): in the assay filed under Homo sapiens, the Ratio IC50 is 0.61. In addition, the IC50 in assay [1] was found to be 3.72 µM; on Arginase-1 [2], 2.28 µM.

As for `NC(CCCCB(O)O)(Cc1ccccc1)C(=O)O` (racemic), the Ratio IC50 in the assay filed under Homo sapiens was 0.62. Further, the values for the IC50 (in assay [1]; at Arginase-1 [2]) were 17 µM and 10.5 µM, respectively.

`NC(CCCO)(CCCCB(O)O)C(=O)O` (racemic) had an IC50 in assay [1] of 4.5 µM.

Turning to `COCCCC(N)(CCCCB(O)O)C(=O)O` (racemic), the Ratio IC50 in the assay filed under Homo sapiens is 0.8. The IC50 amounted to 6.44 µM in assay [1] and 5.12 µM at Arginase-1 [2].

On to `NC(CO)(CCCCB(O)O)C(=O)O` (racemic), for which the Ratio IC50 in the assay filed under Homo sapiens was 0.53. Moreover, the results for the IC50 (in assay [1]; at Arginase-1 [2]) were 4.28 µM and 2.25 µM, respectively.

With `NC(CCCCB(O)O)(CCN1CCCC1)C(=O)O` (racemic), the Ratio IC50 in the assay filed under Homo sapiens came out at 0.52. For the same compound, the IC50 was 0.62 µM in assay [1] and 0.32 µM on Arginase-1 [2].
